Four compounds from ChEMBL document CHEMBL1139427, “Inhibition of IkappaB kinase-beta and anticancer activities of novel chalcone adamantyl arotinoids” (J Med Chem, 2008) can be followed below.

Activity calls are given as the source filed them. No cut-off for these calls is given here.

Experiment [1] has as its target T1, Retinoic acid receptor alpha (Homo sapiens) (UniProt P10276).
T1 sequence (whole entry): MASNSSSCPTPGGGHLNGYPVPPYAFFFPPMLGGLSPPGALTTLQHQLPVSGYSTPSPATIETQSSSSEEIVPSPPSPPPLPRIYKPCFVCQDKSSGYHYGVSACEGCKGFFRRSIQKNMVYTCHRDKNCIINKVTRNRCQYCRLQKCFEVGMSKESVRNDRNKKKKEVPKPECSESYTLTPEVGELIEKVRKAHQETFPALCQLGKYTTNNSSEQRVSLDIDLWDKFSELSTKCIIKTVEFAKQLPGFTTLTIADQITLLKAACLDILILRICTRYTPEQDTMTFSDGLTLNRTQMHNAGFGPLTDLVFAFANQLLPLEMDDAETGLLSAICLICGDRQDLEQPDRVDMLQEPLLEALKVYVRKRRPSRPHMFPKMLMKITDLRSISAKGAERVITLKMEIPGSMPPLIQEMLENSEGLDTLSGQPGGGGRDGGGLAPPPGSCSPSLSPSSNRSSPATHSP
In words: Activity at human RARalpha expressed in african green monkey CV1 cells assessed as enhanced Gal4 transactivation activity by luciferase reporter gene assay. It counts as cell-based. To be noted: CV-1. In a few lines:
(§1)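 Gal4 DBD fused to human RAR LBD (α 156-462, β 149-448, γ 158-454), cotransfected into CV-1 cells (20 000/well) with UAS-luciferase and β-galactosidase vectors. 16 h later, medium with 5% charcoal-treated FBS; compound at 2 µM alone, ATRA 1 µM reference. Read after 6 h (RARα, RARβ) or 20 h (RARγ). Normalized luciferase as % of ATRA maximum; mean ± SD, ≥2 experiments in triplicate.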
On the technique in general: A reporter such as luciferase makes a cellular process visible.

Experiment [2] deals with T2, Retinoic acid receptor beta (Homo sapiens) (UniProt P10826).
T2 sequence (whole entry): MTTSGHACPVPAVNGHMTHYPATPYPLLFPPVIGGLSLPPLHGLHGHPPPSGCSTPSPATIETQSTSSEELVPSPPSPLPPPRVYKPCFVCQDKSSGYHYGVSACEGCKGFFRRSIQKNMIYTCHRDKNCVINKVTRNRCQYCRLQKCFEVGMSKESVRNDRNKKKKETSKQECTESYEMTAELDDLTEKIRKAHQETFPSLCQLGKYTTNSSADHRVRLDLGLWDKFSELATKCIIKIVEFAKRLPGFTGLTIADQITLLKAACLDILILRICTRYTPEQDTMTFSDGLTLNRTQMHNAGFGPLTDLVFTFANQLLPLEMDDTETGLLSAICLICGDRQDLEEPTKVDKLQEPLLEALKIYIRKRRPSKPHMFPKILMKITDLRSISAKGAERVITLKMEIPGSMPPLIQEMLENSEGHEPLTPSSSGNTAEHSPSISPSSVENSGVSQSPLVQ
In words: Activity at human RARbeta expressed in african green monkey CV1 cells assessed as enhanced Gal4 transactivation activity by luciferase reporter gene assay. It counts as cell-based. The settings on record: CV-1. The method in brief:
as §1

The target in experiment [3] is T3, Retinoic acid receptor gamma (Homo sapiens) (UniProt P13631).
T3 sequence (whole entry): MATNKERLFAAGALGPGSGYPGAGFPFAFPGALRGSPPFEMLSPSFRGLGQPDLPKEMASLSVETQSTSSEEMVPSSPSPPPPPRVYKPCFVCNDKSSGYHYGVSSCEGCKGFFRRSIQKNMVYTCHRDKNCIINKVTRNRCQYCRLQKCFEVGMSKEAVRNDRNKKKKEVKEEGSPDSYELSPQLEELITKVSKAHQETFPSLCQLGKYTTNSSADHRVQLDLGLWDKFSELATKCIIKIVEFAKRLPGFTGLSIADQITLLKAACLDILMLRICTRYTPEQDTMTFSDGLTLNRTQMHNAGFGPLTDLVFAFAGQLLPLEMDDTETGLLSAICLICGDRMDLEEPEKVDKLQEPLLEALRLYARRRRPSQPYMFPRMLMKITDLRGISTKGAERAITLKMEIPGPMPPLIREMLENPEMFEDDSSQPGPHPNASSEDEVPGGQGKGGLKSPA
In words: Activity at human RARgamma expressed in african green monkey CV1 cells assessed as enhanced Gal4 transactivation activity by luciferase reporter gene assay. It is filed as cell-based. The settings on record: CV-1. In a few lines: as §1

In experiment [4] the target is T1, Retinoic acid receptor alpha (Homo sapiens). Description: Antagonist activity at human RARalpha expressed in african green monkey CV1 cells assessed as all-trans-retinoic acid-stimulated Gal4 transactivation activity by luciferase reporter gene assay. It counts as functional, cell-based. The settings on record: CV-1. The method in brief:
(§2)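 Same Gal4-RAR LBD/UAS-luciferase CV-1 transfection, 5% charcoal-treated FBS medium. Cells stimulated with 0.2 µM ATRA alone or with 2 µM compound (10-fold molar excess). Readout after 6 h (RARα, RARβ) or 20 h (RARγ). Luciferase normalized to β-galactosidase, as % of ATRA maximum; mean ± SD, ≥2 experiments in triplicate.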

Experiment [5] concerns the target T2, Retinoic acid receptor beta (Homo sapiens). In words: Antagonist activity at human RARbeta expressed in african green monkey CV1 cells assessed as all-trans-retinoic acid-stimulated Gal4 transactivation activity by luciferase reporter gene assay. It is filed as functional, cell-based. On the set-up: scale not given: the % may be the effect or the level left. The settings on record: CV-1. In a few lines:
as §2

Experiment [6] has as its target T3, Retinoic acid receptor gamma (Homo sapiens). In words: Antagonist activity at human RARgamma expressed in african green monkey CV1 cells assessed as all-trans-retinoic acid-stimulated Gal4 transactivation activity by luciferase reporter gene assay. On the set-up: scale not given: the % may be the effect or the level left. The settings on record: CV-1. It counts as functional, cell-based. The method in brief: as §2

Experiment [7] has as its system Jurkat. In words: Antiproliferative activity against retinoid related molecule-sensitive human Jurkat cells after 24 hrs by MTT assay. It is filed as functional, cell-based. In a few lines:
(§3)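 MTT viability assay. PC-3, T-47D and MDA-MB-468 seeded at 5000/well the day before, switched to 0.5% FBS medium at treatment. Jurkat seeded at 10 000/well (10⁵ cells/mL) in RPMI with 0.5% FBS. Compound 0.125-8 µM from DMSO stocks; DMSO ≤0.1% as control. Jurkat 24 h, others 48 h. MTT 4 h at 37 °C, SDS/HCl solubilization, A595. IC50 from two experiments in triplicate.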
(Formazan colour is commonly taken as a measure of viable cells.)

Experiment [8] has as its system PC-3. In words: Antiproliferative activity against human PC3 cells after 48 hrs by MTT assay. The settings on record: PC-3, 48 h. It counts as functional, cell-based. The method in brief: as §3
The test system of experiment [9] is T47D. Description: Antiproliferative activity against estrogen-dependent human T47D cells after 48 hrs by MTT assay. It counts as functional, cell-based. The method in brief:
as §3

Experiment [10] concerns MDA-MB-468. Description: Antiproliferative activity against estrogen-independent human MDA-MB-468 cells after 48 hrs by MTT assay. To be noted: MDA-MB-468, 48 h. It counts as functional, cell-based. In a few lines: as §3
Experiment [11] has as its system MDA-MB-468. Description: Antiproliferative activity against estrogen-independent human MDA-MB-468 cells by MTT assay. It is filed as functional, cell-based. To be noted: TDE = time-dependent effect. In a few lines: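 MDA-MB-468 cells exposed to 2 µM compound in 0.5% FBS medium for 24, 48 or 72 h. Proliferation by MTT (A595) relative to DMSO control. Experiment repeated twice with triplicate time points; one representative experiment reported.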

Experiment [12] has as its system Jurkat. Description: Induction of apoptosis in human Jurkat cells assessed as enhanced DEVDase activity after 4 hrs by fluorescence enzymatic assay. It is filed as functional, cell-based. The method in brief:
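Jurkat cells (40 000/well, 10⁶ cells/mL) in RPMI with 0.5% FBS, treated 4 h (2 or 4 µM). Lysed in PIPES/NP-40 buffer 30 min at 4 °C, then diluted into HEPES/CHAPS caspase buffer with 100 µM Ac-DEVD-AFC. AFC release read every 2 min over 30 min at 37 °C (ex 390/em 510 nm). Two experiments in triplicate, mean ± SD.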

In experiment [13] the target is T4, Inhibitor of nuclear factor kappa-B kinase subunit beta (Homo sapiens, UniProt O14920).
T4 sequence (O14920 whole entry): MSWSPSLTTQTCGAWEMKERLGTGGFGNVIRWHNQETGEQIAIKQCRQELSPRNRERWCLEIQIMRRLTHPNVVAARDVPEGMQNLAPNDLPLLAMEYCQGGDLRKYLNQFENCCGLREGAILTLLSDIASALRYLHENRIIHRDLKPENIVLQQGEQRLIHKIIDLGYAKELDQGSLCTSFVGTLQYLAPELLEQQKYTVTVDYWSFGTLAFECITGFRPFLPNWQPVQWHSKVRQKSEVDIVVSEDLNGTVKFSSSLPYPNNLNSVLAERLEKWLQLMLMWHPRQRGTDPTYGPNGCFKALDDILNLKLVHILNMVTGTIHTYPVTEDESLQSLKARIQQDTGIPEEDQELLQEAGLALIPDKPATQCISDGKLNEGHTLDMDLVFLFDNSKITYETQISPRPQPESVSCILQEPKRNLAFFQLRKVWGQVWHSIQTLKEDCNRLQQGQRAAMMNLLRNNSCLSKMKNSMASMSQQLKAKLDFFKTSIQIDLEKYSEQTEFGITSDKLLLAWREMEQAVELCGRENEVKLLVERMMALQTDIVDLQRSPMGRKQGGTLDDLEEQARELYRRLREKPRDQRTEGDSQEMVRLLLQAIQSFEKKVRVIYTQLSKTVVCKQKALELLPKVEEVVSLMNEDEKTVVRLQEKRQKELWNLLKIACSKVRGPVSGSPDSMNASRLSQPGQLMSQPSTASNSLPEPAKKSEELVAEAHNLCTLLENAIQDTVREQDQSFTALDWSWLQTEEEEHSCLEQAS
In words: Inhibition of purified recombinant histidine-HA-tagged IKK-beta expressed in SF9 cells.

In experiment [14] the target is T5, Inhibitor of nuclear factor kappa-B kinase subunit beta (Homo sapiens) (UniProt O14920).
T5 sequence (whole entry): T4 sequence (O14920 whole entry)
In words: Inhibition of purified recombinant histidine-HA-tagged IKK-beta expressed in SF9 cells at 20 uM. The method in brief:
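(His)6-HA-IKKβ expressed in baculovirus-infected Sf9 cells and Ni-resin purified. 100 ng enzyme in MOPS pH 7.0 buffer with 5 µg GST-IκBα, 10 mM MgCl₂, 6.25 µM ATP (Km level) plus ³²P-γ-ATP. Compound (20 µM) preincubated with enzyme/substrate before ATP/Mg addition. 30 min at 30 °C, stopped with phosphoric acid, filter-bound radioactivity counted. No-enzyme background subtracted; activity as ratio to control. Two to four experiments in triplicate.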

Experiment [15] concerns Retinoid X receptor RXR-alpha (Mus musculus). In words: Inhibition of LGD-1069-mediated mouse RXRalpha activation expressed in african green monkey CV1 cells. To be noted: CV-1.
For experiment [16] the test system is unchanged. Description: Activation of mouse RXRalpha expressed in african green monkey CV1 cells assessed as luciferase activity. The settings on record: CV-1.
Experiment [17] shares this test system. In words: Inhibition of 9-cis-retinoic acid-mediated mouse RXRalpha activation expressed in african green monkey CV1 cells. To be noted: CV-1.
Experiment [18] has as its system MDA-MB-468. Description: Antiproliferative activity against estrogen-independent human MDA-MB-468 cells at 2 uM after 72 hrs by MTT assay.

Consider `COCCOCOc1ccc(C(=O)/C=C/c2ccc(C(=O)O)cc2)cc1C12CC3CC(CC(C3)C1)C2`, for which the outcome in [1], in experiment [2], in experiment [3], in experiment [15], in [16] and in [17] was inactive. Moreover, the outcome in experiment [4] and in experiment [12] was Active. The Activity in experiment [5] was 30%; in experiment [6] it was 30%; in experiment [11] it was “tde”. The IC50 in [7] turned out to be 1200 nM; in [8], 1480 nM; in [9], 3270 nM; in experiment [10], 2110 nM; in experiment [13], 7000 nM. The inhibition in [14] was determined as 65%.
Take `COCCOCOc1cc(O)c(C(=O)/C=C/c2ccc(C(=O)O)cc2)cc1C12CC3CC(CC(C3)C1)C2`: the outcome in [1], in experiment [2], in [3], in [15], in experiment [16] and in [17] was inactive. Moreover, the result in experiment [4], in [5], in experiment [6] and in [12] was Active. Moreover, the half-inhibitory concentration (IC50) is 1890 nM in [7], 2510 nM in experiment [8], 8000 nM in [9] and 6080 nM in experiment [10]. Also, the Activity entry in experiment [11] is “tde”; in experiment [18] it was 40%.
As to `Cc1ccc2nc(NCCN)c3ncc(C)n3c2c1`, the outcome in experiment [14] was Active.
For `CC1(C)CC=C(C#Cc2ccccc2)c2cc(/C=C/c3ccc(C(=O)O)cc3)ccc21`, the result in [4], in experiment [5] and in [6] was Active.

As a reminder, the IC50 is the concentration that inhibits the measured activity by half. One may read the inhibition as the relative decrease from the control value, in per cent.
